Among the data in ChEMBL document CHEMBL1124366, “Synthesis and biological properties of N63-carboxamides of teicoplanin antibiotics. Structure-activity relationships” (J Med Chem, 1989) are MIC and ED50 values, retold here.

In brackets after ≈: the same amount, converted by molar mass. Some results are limits rather than exact numbers.

Holding throughout (format): functional
One assay has as its system Enterococcus faecalis. Briefly: In vitro minimum inhibitory concentration against Streptococcus faecalis ATCC 7080.
The subject of assay [1] is Streptococcus pyogenes. The assay can be described thus: In vitro minimum inhibitory concentration against Streptococcus pyogenes C 203.
For assay [2], the system named is Staphylococcus epidermidis. The assay can be described thus: In vitro minimum inhibitory concentration against Staphylococcus epidermis ATCC 12228.
Assay [3] concerns Staphylococcus haemolyticus. Briefly: In vitro minimum inhibitory concentration against Staphylococcus hemolyticus 602 cell line. The following applies: strain 602.
For another assay, the system named is Staphylococcus aureus. Briefly: In vitro minimum inhibitory concentration against Staphylococcus aureus Tour.
The test system of the next assay is Streptococcus pneumoniae. The assay can be described thus: In vitro minimum inhibitory concentration against Streptococcus pneumoniae UC41.
Assay [4] deals with Streptococcus pyogenes. The assay can be described thus: Subcutaneously administration into mice infected with Streptococcus pyogenes C 203. The following applies: sc. The gist of the method: (§1)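 Mice (five per treatment group, five groups) infected intraperitoneally with about 10⁵ cells of Strep. pyogenes C 203, about 100× the LD50. ED50 (mg/kg) was calculated from the percentage of mice surviving at each dose on day 7.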

In assay [5] the test system is Streptococcus pyogenes. Briefly: In vivo effective dose given perorally to mice infected with Streptococcus pyogenes C 203. Particulars: po. The method in brief: as §1

Regarding `CC(=O)N[C@@H]1[C@H](O[C@@H]2c3ccc(c(Cl)c3)Oc3cc4cc(c3O[C@@H]3O[C@@H](CO)[C@@H](O)[C@H](O)[C@@H]3NC(=O)CCCCCCC(C)C)Oc3ccc(cc3Cl)C[C@H]3NC(=O)[C@H](N)c5ccc(O)c(c5)Oc5cc(O)cc(c5)[C@H](NC3=O)C(=O)N[C@H]4C(=O)N[C@H]3C(=O)N[C@@H]2C(=O)N[C@H](C(=O)NCCCCCCCN(C)C)c2cc(O)cc(O[C@H]4O[C@H](CO)[C@@H](O)[C@@H](O)[C@@H]4O)c2-c2cc3ccc2O)O[C@@H](CO)[C@@H](O)[C@@H]1O`, the MIC came out at 0.12 µg/mL (≈ 0.0594 µM) in the assay with Enterococcus faecalis; 0.06 µg/mL (≈ 0.0297 µM) against Streptococcus pyogenes [1]; 0.12 µg/mL (≈ 0.0594 µM) in assay [2]; 0.5 µg/mL (≈ 0.248 µM) in assay [3]; 0.12 µg/mL (≈ 0.0594 µM) in the assay with Staphylococcus aureus; 0.12 µg/mL (≈ 0.0594 µM) in the assay with Streptococcus pneumoniae. Further, the ED50 was 0.18 mg/kg in the assay with Streptococcus pyogenes [4] and > 300 mg/kg with Streptococcus pyogenes [5].
For `CC(=O)N[C@@H]1[C@H](O[C@@H]2c3ccc(c(Cl)c3)Oc3cc4cc(c3O[C@@H]3O[C@@H](CO)[C@@H](O)[C@H](O)[C@@H]3NC(=O)CCCCCCC(C)C)Oc3ccc(cc3Cl)C[C@H]3NC(=O)[C@H](N)c5ccc(O)c(c5)Oc5cc(O)cc(c5)[C@H](NC3=O)C(=O)N[C@H]4C(=O)N[C@H]3C(=O)N[C@@H]2C(=O)N[C@H](C(=O)NCCCN)c2cc(O)cc(O[C@H]4O[C@H](CO)[C@@H](O)[C@@H](O)[C@@H]4O)c2-c2cc3ccc2O)O[C@@H](CO)[C@@H](O)[C@@H]1O`, the MIC in the assay on Enterococcus faecalis was found to be 0.12 µg/mL (≈ 0.062 µM); against Streptococcus pyogenes [1], 0.03 µg/mL (≈ 0.0155 µM); in assay [2] it was 0.06 µg/mL (≈ 0.031 µM); in assay [3] it was 0.12 µg/mL (≈ 0.062 µM); against Staphylococcus aureus it was 0.12 µg/mL (≈ 0.062 µM); in the assay on Streptococcus pneumoniae it was 0.12 µg/mL (≈ 0.062 µM). Further, the values for the ED50 in the assay on Streptococcus pyogenes [4] and in the assay on Streptococcus pyogenes [5] were 0.08 mg/kg and 89.6 mg/kg, respectively.
On to `CNCCNC(=O)[C@H]1NC(=O)[C@H]2NC(=O)[C@H](NC(=O)[C@@H]3NC(=O)[C@H]4NC(=O)[C@@H](Cc5ccc(c(Cl)c5)Oc5cc3cc(c5O[C@@H]3O[C@@H](CO)[C@@H](O)[C@H](O)[C@@H]3NC(=O)CCCCCCC(C)C)Oc3ccc(cc3Cl)[C@H]2O[C@@H]2O[C@@H](CO)[C@@H](O)[C@H](O)[C@@H]2NC(C)=O)NC(=O)[C@H](N)c2ccc(O)c(c2)Oc2cc(O)cc4c2)c2ccc(O)c(c2)-c2c(O[C@H]3O[C@H](CO)[C@@H](O)[C@@H](O)[C@@H]3O)cc(O)cc21`, for which the MIC against Enterococcus faecalis was found to be 0.12 µg/mL (≈ 0.062 µM); in the assay on Streptococcus pyogenes [1], 0.06 µg/mL (≈ 0.031 µM); in assay [2], 0.12 µg/mL (≈ 0.062 µM); in assay [3], 0.12 µg/mL (≈ 0.062 µM); against Staphylococcus aureus, 0.12 µg/mL (≈ 0.062 µM); in the assay with Streptococcus pneumoniae, 0.12 µg/mL (≈ 0.062 µM). Further, the ED50 in the assay on Streptococcus pyogenes [4] is 0.08 mg/kg; in the assay on Streptococcus pyogenes [5], 173 mg/kg.
For the molecule `CNCCCN(C)C(=O)[C@H]1NC(=O)[C@H]2NC(=O)[C@H](NC(=O)[C@@H]3NC(=O)[C@H]4NC(=O)[C@@H](Cc5ccc(c(Cl)c5)Oc5cc3cc(c5O[C@@H]3O[C@@H](CO)[C@@H](O)[C@H](O)[C@@H]3NC(=O)CCCCCCC(C)C)Oc3ccc(cc3Cl)[C@H]2O[C@@H]2O[C@@H](CO)[C@@H](O)[C@H](O)[C@@H]2NC(C)=O)NC(=O)[C@H](N)c2ccc(O)c(c2)Oc2cc(O)cc4c2)c2ccc(O)c(c2)-c2c(O[C@H]3O[C@H](CO)[C@@H](O)[C@@H](O)[C@@H]3O)cc(O)cc21`, the MIC in the assay with Enterococcus faecalis turned out to be 0.12 µg/mL (≈ 0.0611 µM); in the assay with Streptococcus pyogenes [1], 0.06 µg/mL (≈ 0.0306 µM); in assay [2] it was 0.06 µg/mL (≈ 0.0306 µM); in assay [3] it was 0.25 µg/mL (≈ 0.127 µM); in the assay with Staphylococcus aureus it was 0.12 µg/mL (≈ 0.0611 µM); against Streptococcus pneumoniae, 0.12 µg/mL (≈ 0.0611 µM). The figures for the ED50 in the assay with Streptococcus pyogenes [4] and in the assay with Streptococcus pyogenes [5] were 0.13 mg/kg and > 300 mg/kg, respectively.
On to `CC(=O)N[C@@H]1[C@H](O[C@@H]2c3ccc(c(Cl)c3)Oc3cc4cc(c3O[C@@H]3O[C@@H](CO)[C@@H](O)[C@H](O)[C@@H]3NC(=O)CCCCCCC(C)C)Oc3ccc(cc3Cl)C[C@H]3NC(=O)[C@H](N)c5ccc(O)c(c5)Oc5cc(O)cc(c5)[C@H](NC3=O)C(=O)N[C@H]4C(=O)N[C@H]3C(=O)N[C@@H]2C(=O)N[C@H](C(=O)NCc2ccccn2)c2cc(O)cc(O[C@H]4O[C@H](CO)[C@@H](O)[C@@H](O)[C@@H]4O)c2-c2cc3ccc2O)O[C@@H](CO)[C@@H](O)[C@@H]1O`, for which the MIC turned out to be 0.12 µg/mL (≈ 0.0609 µM) in the assay with Enterococcus faecalis; 0.06 µg/mL (≈ 0.0305 µM) against Streptococcus pyogenes [1]; 0.12 µg/mL (≈ 0.0609 µM) in assay [2]; 8 µg/mL (≈ 4.06 µM) in assay [3]; 0.12 µg/mL (≈ 0.0609 µM) against Staphylococcus aureus; 0.06 µg/mL (≈ 0.0305 µM) against Streptococcus pneumoniae. In addition, the ED50 came out at 0.08 mg/kg in the assay on Streptococcus pyogenes [4] and 139 mg/kg with Streptococcus pyogenes [5].
Turning to `CC(=O)N[C@@H]1[C@H](O[C@@H]2c3ccc(c(Cl)c3)Oc3cc4cc(c3O[C@@H]3O[C@@H](CO)[C@@H](O)[C@H](O)[C@@H]3NC(=O)CCCCCCC(C)C)Oc3ccc(cc3Cl)C[C@H]3NC(=O)[C@H](N)c5ccc(O)c(c5)Oc5cc(O)cc(c5)[C@H](NC3=O)C(=O)N[C@H]4C(=O)N[C@H]3C(=O)N[C@@H]2C(=O)N[C@H](C(=O)NCCCCN)c2cc(O)cc(O[C@H]4O[C@H](CO)[C@@H](O)[C@@H](O)[C@@H]4O)c2-c2cc3ccc2O)O[C@@H](CO)[C@@H](O)[C@@H]1O`, the MIC against Enterococcus faecalis worked out at 0.12 µg/mL (≈ 0.0615 µM); with Streptococcus pyogenes [1], 0.06 µg/mL (≈ 0.0308 µM); in assay [2], 0.06 µg/mL (≈ 0.0308 µM); in assay [3] it was 0.12 µg/mL (≈ 0.0615 µM); with Staphylococcus aureus it was 0.12 µg/mL (≈ 0.0615 µM); in the assay on Streptococcus pneumoniae, 0.12 µg/mL (≈ 0.0615 µM). Besides, the ED50 in the assay with Streptococcus pyogenes [4] amounted to 0.07 mg/kg; in the assay on Streptococcus pyogenes [5], 90 mg/kg.
Take `CC(=O)N[C@@H]1[C@H](O[C@@H]2c3ccc(c(Cl)c3)Oc3cc4cc(c3O[C@@H]3O[C@@H](CO)[C@@H](O)[C@H](O)[C@@H]3NC(=O)CCCCCCC(C)C)Oc3ccc(cc3Cl)C[C@H]3NC(=O)[C@H](N)c5ccc(O)c(c5)Oc5cc(O)cc(c5)[C@H](NC3=O)C(=O)N[C@H]4C(=O)N[C@H]3C(=O)N[C@@H]2C(=O)N[C@H](C(=O)NCCCCCCN)c2cc(O)cc(O[C@H]4O[C@H](CO)[C@@H](O)[C@@H](O)[C@@H]4O)c2-c2cc3ccc2O)O[C@@H](CO)[C@@H](O)[C@@H]1O`: the MIC against Enterococcus faecalis worked out at 0.12 µg/mL (≈ 0.0607 µM); in the assay with Streptococcus pyogenes [1], 0.06 µg/mL (≈ 0.0303 µM); in assay [2], 0.06 µg/mL (≈ 0.0303 µM); in assay [3], 0.12 µg/mL (≈ 0.0607 µM); against Staphylococcus aureus it was 0.12 µg/mL (≈ 0.0607 µM); against Streptococcus pneumoniae, 0.12 µg/mL (≈ 0.0607 µM). The ED50 is 0.14 mg/kg in the assay on Streptococcus pyogenes [4] and > 300 mg/kg in the assay on Streptococcus pyogenes [5].
Turning to `CC(=O)N[C@@H]1[C@H](O[C@@H]2c3ccc(c(Cl)c3)Oc3cc4cc(c3O[C@@H]3O[C@@H](CO)[C@@H](O)[C@H](O)[C@@H]3NC(=O)CCCCCCC(C)C)Oc3ccc(cc3Cl)C[C@H]3NC(=O)[C@H](N)c5ccc(O)c(c5)Oc5cc(O)cc(c5)[C@H](NC3=O)C(=O)N[C@H]4C(=O)N[C@H]3C(=O)N[C@@H]2C(=O)N[C@H](C(=O)NCC(=O)O)c2cc(O)cc(O[C@H]4O[C@H](CO)[C@@H](O)[C@@H](O)[C@@H]4O)c2-c2cc3ccc2O)O[C@@H](CO)[C@@H](O)[C@@H]1O`, the MIC against Enterococcus faecalis is 0.25 µg/mL (≈ 0.129 µM); against Streptococcus pyogenes [1] it was 0.12 µg/mL (≈ 0.062 µM); in assay [2] it was 0.12 µg/mL (≈ 0.062 µM); with Staphylococcus aureus it was 0.12 µg/mL (≈ 0.062 µM); in the assay with Streptococcus pneumoniae, 0.12 µg/mL (≈ 0.062 µM). In addition, the ED50 was 0.23 mg/kg in the assay with Streptococcus pyogenes [4] and > 300 mg/kg in the assay with Streptococcus pyogenes [5].

The ED50 is the dose that gives a 50% effect, or the effect in half of the subjects.
